Measured values from different studies.
Compare with care: the assays were run in different laboratories.
Target: Homeodomain-interacting protein kinase 1 (HIPK1, Homo sapiens, UniProt Q86Z02)

CN(C)c1nccc(-c2cnn3ncccc23)n1
remaining binding (binding; 1 µM): 55%

FC(F)(F)c1ccc2c(c1)nc(-c1cccnc1)n2C1CC1
remaining binding (cell-free assay; competition with immobilised ligand; 1 µM): 100%

O=C(Nc1c[nH]nc1C(=O)NC1CCNCC1)c1cc(F)cc(F)c1
remaining binding (binding; competition with immobilised ligand; 1 µM): 33%

Cc1cnc(Nc2ccc(C(=O)N3CCC(N4CCCC4)CC3)cc2)nc1-c1cc2ccccc2s1
remaining binding (binding; competition with immobilised ligand; 1 µM): 2.2%

C[C@@H](c1ccc(-n2cnc3c(N)ncnc32)cc1)N1CCc2nn(C)c(Cc3ccccc3)c2C1=O
remaining binding (binding; competition with immobilised ligand; 0.1 µM): 91%

COc1ccnn2ncc(-c3ccnc(N(C)C)n3)c12
remaining binding (binding; 1 µM): 55%

CCN1CCN(Cc2ccc(C(=O)Nc3ccc(C)c(Oc4ccc5c(c4)CC(=O)N5)c3)cc2C(F)(F)F)CC1
remaining binding (binding; competition with immobilised ligand; 1 µM): 83%

COc1cc(-c2cn(C3CCc4ccccc4N(CC(F)(F)F)C3=O)nn2)ccc1-n1ccc(C)n1 (stereo not drawn)
remaining binding (cell-free assay; competition with immobilised ligand; 1 µM): 96%

O=C(c1ccc(Nc2ncc(Cl)c(-c3cc4ccccc4s3)n2)cc1)N1CCC(N2CCCC2)CC1
remaining binding (binding; competition with immobilised ligand; 1 µM): 1.4%

O=C(NS(=O)(=O)c1ccc(NCC2CCOCC2)c([N+](=O)[O-])c1)c1ccc(N2CCN(Cc3ccc(C(F)(F)F)cc3-c3ccc(Cl)cc3)CC2)cc1Oc1cnc2[nH]ccc2c1
remaining binding (cell-free assay; competition with immobilised ligand; 1 µM): 84%

COc1ncc2cc3ccccc3nc2c1C#N
remaining binding (cell-free assay; competition with immobilised ligand; 5 µM): 81%

CS(=O)(=O)NCC[C@H](NC(=O)c1cncc2c1cnn2-c1ccc(F)cc1)c1ccnc(S(C)(=O)=O)c1
remaining binding (cell-free assay; competition with immobilised ligand; 1 µM): 100%

C[C@H]1CCN(c2nccc(-c3cnn4ncccc34)n2)C1
remaining binding (binding; 1 µM): 40%

Cc1cc(-n2nc(Cc3cc(F)cc(C(F)(F)F)c3)nc2C)ccc1C(N)=O
remaining binding (cell-free assay; competition with immobilised ligand; 1 µM): 92%

N[C@@H]1CCN(c2nccc(-c3cnn4ncccc34)n2)C1
remaining binding (binding; 1 µM): 43%

C[C@H](NC(=O)c1cnc2n1[C@](C)(Cc1ccc(C#N)cc1)C(=O)N2c1cc(Cl)c(F)c(Cl)c1)C(=O)NC1(c2ccccn2)CC1
remaining binding (cell-free assay; competition with immobilised ligand; 1 µM): 97%

O=C(c1ccc(Nc2nccc(-c3cc4ccccc4s3)n2)cc1)N1CCC(N2CCCC2)CC1
remaining binding (binding; competition with immobilised ligand; 1 µM): 13%

CN(C)c1ncc(F)c(-c2cnn3ncccc23)n1
remaining binding (binding; 1 µM): 75%

CNC(=O)[C@@H]1CC[C@@H](n2c(-c3ccc4cnccc4c3)nc3ccc(C(=O)NCc4cccc(C(N)=O)c4)cc32)C1
remaining binding (binding; competition with immobilised ligand; 1 µM): 85%

c1cncc(-c2cccc(Nc3nccc(NC4CCCCC4)n3)c2)c1
remaining binding (binding; competition with immobilised ligand; 10 µM): 56%

COc1cc(Nc2nccc(-c3cnn4nc(OC)ccc34)n2)cc(C(F)(F)F)c1
remaining binding (binding; competition with immobilised ligand; 1 µM): 31%
